Results from article PMC4830347 (Journal of the American Chemical Society, 2016).

Legend:
[1] = test system: HeLa cells; assay: MTT cell viability assay, HeLa cells; assay type: cell-based
Procedure, shortened: (§1)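 HeLa or Saos-2 cells seeded at 1 × 10^4 cells/well and incubated 48 h with test compound in culture medium (200, 300, 400 μM) before MTT read-out; IC50 after 48 h. Inhibitor experiments used test compound at 500 μM for 48 h with or without l-Phe (3 mM) or levamisole (1 mM). Separately, exogenous ALP (5 U/mL) was added together with test compound.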

[2] = test system: Saos-2 cells; assay: MTT cell viability assay, Saos-2 cells; assay type: cell-based; details: Saos-2, six precursors 500 μM, 48 h
Procedure, shortened: as §1

Compound	rescue of precursor-treated cells by TNAP inhibitor ([1]; HeLa, six precursors 500 μM, inhibitor 1 mM, 48 h)	rescue of precursor-treated cells by TNAP inhibitor ([2]; inhibitor 1 mM)	cell compatibility ([1]; 3 mM, cell culture)	rescue of precursor-treated cells by PLAP inhibitor ([2]; L-Phe 3 mM)
c1ccc(C2CN3CCSC3=N2)cc1 (single isomer, unassigned; (-)) [(−)-tetramisole]	hardly rescues HeLa cells	significantly increases the cell viability		
N[C@@H](Cc1ccccc1)C(=O)O [L-Phe, L-phenylalanine]			cell compatible	hardly rescue the Saos-2 cells at all
